Experimental data as given in ChEMBL document CHEMBL1142436, “Design and synthesis of 4-substituted indolo[3,2-e][1,2,3]triazolo[1,5-a]pyrimidine derivatives with antitumor activity” (2008).

Legend:
Format in all cases: functional
HL-60 = test: Growth inhibition of human HL60 cells after 48 hrs; settings: HL-60, 48 h
How it was run: (§1)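 NCI ~60-line screen. Cells were grown in RPMI 1640 with 5% FBS and 2 mM L-glutamine and plated at 5000–40000 cells/well. After a 24 h preincubation, five drug concentrations from DMSO stocks were added for 48 h at 37 °C. Cells were TCA-fixed, stained with SRB and read at 515 nm. GI50 was taken from time-zero and control absorbances and reported as pGI50.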

K562 = test: Growth inhibition of human K562 cells after 48 hrs; settings: K562, 48 h; how it was run: as §1
EKVX = test: Growth inhibition of human EKVX cells after 48 hrs; how it was run: as §1
HOP-92 = test: Growth inhibition of human HOP92 cells after 48 hrs; settings: HOP-92, 48 h; how it was run: as §1
NCI-H226 = test: Growth inhibition of human NCI-H226 cells after 48 hrs; settings: NCI-H226, 48 h; how it was run: as §1
NCI-H23 = test: Growth inhibition of human NCI-H23 cells after 48 hrs; settings: Homo sapiens, NCI-H23, 48 h; how it was run: as §1
NCI-H460 = test: Growth inhibition of human NCI-H460 cells after 48 hrs; settings: NCI-H460, 48 h; how it was run: as §1
NCI-H522 = test: Growth inhibition of human NCI-H522 cells after 48 hrs; settings: NCI-H522, 48 h, read-out: pTGI (converted); how it was run: as §1
COLO 205 = test: Growth inhibition of human COLO205 cells after 48 hrs; settings: COLO 205, 48 h; how it was run: as §1
HCC 2998 = test: Growth inhibition of human HCC2998 cells after 48 hrs; settings: HCC 2998, 48 h; how it was run: as §1
HCT-116 = test: Growth inhibition of human HCT116 cells after 48 hrs; settings: HCT-116, 48 h; how it was run: as §1
HCT-15 = test: Growth inhibition of human HCT15 cells after 48 hrs; settings: HCT-15, 48 h; how it was run: as §1
HT-29 = test: Growth inhibition of human HT29 cells after 48 hrs; settings: HT-29, 48 h; how it was run: as §1
KM12 = test: Growth inhibition of human KM12 cells after 48 hrs; settings: KM12, 48 h; how it was run: as §1
SW-620 = test: Growth inhibition of human SW620 cells after 48 hrs; settings: SW-620, 48 h
How it was run: (§2)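 NCI 60-line screen: cells in RPMI 1640 with 5% FBS and 2 mM L-glutamine, plated at 5000–40000 cells/well, grown 24 h (37 °C, 5% CO₂), then exposed to five 10-fold or ½-log dilutions (DMSO stock) for 48 h. Fixed with TCA (final 10% for adherent cells, 16% for suspension cells), then SRB stained with absorbance at 515 nm. GI50 from percentage growth relative to time-zero and control wells.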

SF-268 = test: Growth inhibition of human SF268 cells after 48 hrs; settings: SF-268, 48 h; how it was run: as §1
SF-295 = test: Growth inhibition of human SF295 cells after 48 hrs; settings: SF-295, 48 h; how it was run: as §1
SF-539 = test: Growth inhibition of human SF539 cells after 48 hrs; settings: SF-539, 48 h; how it was run: as §1
LOX IMVI = test: Growth inhibition of human LOXIMVI cells after 48 hrs; how it was run: as §1
M14 = test: Growth inhibition of human M14 cells after 48 hrs; settings: M14, 48 h; how it was run: as §1
SK-MEL-5 = test: Growth inhibition of human SK-MEL5 cells after 48 hrs; settings: SK-MEL-5, 48 h; how it was run: as §1
UACC-257 = test: Growth inhibition of human UACC257 cells after 48 hrs; settings: UACC-257, 48 h; how it was run: as §2
UACC-62 = test: Growth inhibition of human UACC62 cells after 48 hrs; settings: UACC-62, 48 h; how it was run: as §2
IGROV-1 = test: Growth inhibition of human IGROV1 cells after 48 hrs; settings: IGROV-1, 48 h; how it was run: as §1
OVCAR-3 = test: Growth inhibition of human OVCAR-3 cells after 48 hrs; settings: OVCAR-3, 48 h; how it was run: as §1
OVCAR-5 = test: Growth inhibition of human OVCAR5 cells after 48 hrs; settings: OVCAR-5, 48 h; how it was run: as §1
OVCAR-8 = test: Growth inhibition of human OVCAR8 cells after 48 hrs; settings: OVCAR-8, 48 h; how it was run: as §1
786-0 = test: Growth inhibition of human 786-0 cells after 48 hrs; settings: 786-0, 48 h; how it was run: as §1
RXF 393 = test: Growth inhibition of human RXF393 cells after 48 hrs; settings: RXF 393, 48 h; how it was run: as §1
DU-145 = test: Growth inhibition of human DU145 cells after 48 hrs; settings: DU-145, 48 h; how it was run: as §1
MCF7 = test: Growth inhibition of human MCF7 cells after 48 hrs; settings: MCF7, 48 h; how it was run: as §1
NCI/ADR-RES = test: Growth inhibition of human NCI/ADR-RES cells after 48 hrs; how it was run: as §1
MDA-MB-231 = test: Growth inhibition of human MDA-MB-231 cells after 48 hrs; settings: MDA-MB-231, 48 h; how it was run: as §1

With `CCCCN(CCCC)CCCn1c(=O)c2c3ccccc3n(C)c2n2nnc(-c3ccccc3)c12` the GI50 (HL-60) was 2.57 µM, the TGI (HL-60; read-out: pTGI (converted)) was 41.7 µM and the GI50 (K562) was 13.8 µM. For the same molecule, the TGI (K562; read-out: pTGI (converted)) was > 100 µM, the GI50 (EKVX) was 56.2 µM and the TGI (EKVX; read-out: pTGI (converted)) was > 100 µM. It also gave a GI50 (HOP-92) of 18.6 µM, a TGI (HOP-92; read-out: pTGI (converted)) of 44.7 µM and a GI50 (NCI-H226) of 57.5 µM. For the same molecule, the TGI (NCI-H226; read-out: pTGI) was > 100 µM, the CC50 (NCI-H23; read-out: Log LC50 (the source's name) (converted)) was 12.9 µM and the TGI (NCI-H23; read-out: pTGI (converted)) was 63.1 µM. For the same molecule, the GI50 (NCI-H460) was 40.7 µM, the TGI (NCI-H460; read-out: pTGI (converted)) was > 100 µM and the TGI (NCI-H522) was 10.7 µM. The GI50 (COLO 205) was 5.01 µM, the TGI (COLO 205; read-out: pTGI (converted)) was 63.1 µM and the GI50 (HCC 2998) was 20.4 µM. For the same molecule, the TGI (HCC 2998; read-out: pTGI (converted)) was > 100 µM, the GI50 (HCT-116) was 18.6 µM and the TGI (HCT-116; read-out: pTGI (converted)) was > 100 µM. The GI50 (HCT-15) was 20.9 µM, the TGI (HCT-15; read-out: pTGI) was > 100 µM and the GI50 (HT-29) was 7.76 µM. For the same molecule, the TGI (HT-29; read-out: pTGI (converted)) was 36.3 µM, the GI50 (KM12) was 33.9 µM and the TGI (KM12; read-out: pTGI (converted)) was > 100 µM. For the same molecule, the GI50 (SW-620) was 26.3 µM, the TGI (SW-620; read-out: pTGI (converted)) was > 100 µM and the GI50 (SF-268) was > 100 µM. For the same molecule, the TGI (SF-268; read-out: pTGI (converted)) was > 100 µM, the GI50 (SF-295) was 31.6 µM and the TGI (SF-295; read-out: pTGI (converted)) was > 100 µM. For the same molecule, the GI50 (SF-539) was 66.1 µM, the TGI (SF-539; read-out: pTGI (converted)) was > 100 µM and the GI50 (LOX IMVI) was 28.2 µM. The TGI (LOX IMVI; read-out: pTGI (converted)) was > 100 µM, the GI50 (M14) was 21.4 µM and the TGI (M14; read-out: pTGI (converted)) was > 100 µM. The GI50 (SK-MEL-5) was 31.6 µM, the TGI (SK-MEL-5; read-out: pTGI (converted)) was > 100 µM and the GI50 (UACC-257) was 28.8 µM. The TGI (UACC-257; read-out: pTGI (converted)) was 83.2 µM, the GI50 (UACC-62) was 22.4 µM and the TGI (UACC-62; read-out: pTGI (converted)) was 85.1 µM. For the same molecule, the LC50 (IGROV-1) was > 50.1 µM, the GI50 (OVCAR-3) was 49 µM and the TGI (OVCAR-3; read-out: pTGI (converted)) was > 100 µM. For the same molecule, the GI50 (OVCAR-5) was 22.4 µM, the TGI (OVCAR-5; read-out: pTGI (converted)) was > 100 µM and the GI50 (OVCAR-8) was 39.8 µM. For the same molecule, the TGI (OVCAR-8; read-out: pTGI (converted)) was > 100 µM, the GI50 (786-0) was 38.9 µM and the TGI (786-0; read-out: pTGI (converted)) was > 100 µM. It also gave a GI50 (RXF 393) of 14.1 µM, a TGI (RXF 393; read-out: pTGI (converted)) of 42.7 µM and a GI50 (DU-145) of 47.9 µM. The TGI (DU-145; read-out: pTGI (converted)) was > 100 µM, the GI50 (MCF7) was 37.2 µM and the TGI (MCF7; read-out: pTGI (converted)) was > 100 µM. For the same molecule, the GI50 (NCI/ADR-RES) was 14.1 µM, the TGI (NCI/ADR-RES; read-out: pTGI (converted)) was 67.6 µM and the GI50 (MDA-MB-231) was 36.3 µM. For the same molecule, the TGI (MDA-MB-231; read-out: pTGI (converted)) was > 100 µM.
